For orientation: IC50 means the concentration that inhibits the measured activity by half.

The results in this text go back to PMC5609789 (Drug Design, Development and Therapy, 2017).

Common to all, as to format: cell-based
Test [1] deals with PC-3 prostate cancer cells. The test is described as follows: MTT cell viability assay, PC-3. The settings on record: Homo sapiens, 24 h, read-out: IC50, Prostate carcinoma (PC-3). An outline of the steps: (§1)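 Cells grown in RPMI 1640 with 10% FBS, penicillin and streptomycin at 37°C, 5% CO2. DMSO stocks were 10.0 mM. Seeded in triplicate at 1.0×10^4 cells/well; after 24 h, dosed 5.0–50.0 μM for 24 h. MTT (5.0 mg/mL) was added for 2 h at 37°C in the dark, formazan dissolved in DMSO, A579 read against 650 nm. IC50 reported as mean ± SEM, n=3. Not assigned if viability stayed above 50% at 50 μM.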
Background: Tetrazolium dyes change colour on reduction, which living cells bring about.

Test [2] concerns RT-112 urinary bladder cancer cells. The test is described as follows: MTT cell viability assay, RT-112. The settings on record: Homo sapiens, RT-112, 24 h, read-out: IC50, Bladder carcinoma (RT-112). An outline of the steps:
as §1

Test [3] relates to MDA-MB-231 breast cancer cells. Kind of test: MTT cell viability assay, MDA-MB-231. The settings on record: Homo sapiens; for IC20: MDA-MB-231, read-out: IC20 (20% inhibitory concentration) on MDA-MB-231 cell line. In short, it runs like this:
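MDA-MB-231 cells (ATCC) grown in RPMI 1640 with 10% FBS, penicillin/streptomycin, 37°C, 5% CO2. Seeded in triplicate at 1.0×10^4 cells/well, then after 24 h exposed to 5.0–50.0 μM test compound (10.0 mM DMSO stock) for 24 h. MTT (5.0 mg/mL) was added for 2 h at 37°C in the dark, formazan dissolved in DMSO, and absorbance read at 579 nm (reference 650 nm). Mean ± SEM, n=3.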

Test [4] deals with MCF-7 breast cancer cells. The test is described as follows: MTT cell viability assay, MCF-7. Conditions: Homo sapiens, MCF7, 24 h, read-out: IC50, Breast adenocarcinoma (MCF-7). An outline of the steps: as §1
Test [5] deals with human mammary epithelial cells (HMECs). The test is described as follows: MTT cell viability assay, HMEC normal control. The settings on record: 24 h, read-out: IC50, HMECs (normal cells). An outline of the steps: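 Normal human mammary epithelial cells kept in mammary epithelial growth medium at 37°C, 5% CO2. Test compound was applied for 24 h over 5.0–50.0 μM (10.0 mM DMSO stocks), and viability was measured by MTT: 2 h in the dark at 37°C, DMSO solubilisation, read at 579/650 nm. Mean ± SEM of n=3; no IC50 assigned if viability stayed above 50% at 50 μM.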

The test system of test [6] is EJ-28 urinary bladder cancer cells. Kind of test: MTT cell viability assay, EJ-28. The settings on record: Homo sapiens, EJ-28, 24 h, read-out: IC50, Bladder carcinoma (EJ-28). In short, it runs like this: as §1
The next test has as its system HepG2 liver cancer cells. The test is described as follows: MTT cell viability assay, HepG2. The settings on record: Homo sapiens, HepG2, 24 h, read-out: IC50, Hepatocyte carcinoma (HepG2). An outline of the steps:
(§2)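 Cultured in DMEM with 10% FBS, penicillin/streptomycin, 37°C, 5% CO2. Cells plated in triplicate at 1.0×10^4/well. After 24 h, test compound was added at 5.0–50.0 μM (from 10.0 mM DMSO stocks) for 24 h. MTT reduction ran 2 h at 37°C in the dark, formazan was dissolved in DMSO, absorbance 579 nm (reference 650 nm). IC50 given as mean ± SEM (n=3), not assigned when viability remained >50% at 50 μM.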

Test [7] has as its system HSC-4 oral squamous cancer cells. Kind of test: MTT cell viability assay, HSC-4. Conditions: Homo sapiens, HSC-4, 24 h, read-out: IC50, Oral squamous carcinoma (HSC-4). An outline of the steps:
as §2

For `C=CCc1cc(OC)c(O)c(OC)c1` [compound 2, 4-Allyl-2,6-dimethoxyphenol], the IC50 (in test [1]; in test [2]; in test [4]; in test [5]; in test [6]; in the test with HepG2 liver cancer cells) was over 50 µM throughout. Further, the IC50 in test [7] was over 50 µM. The IC20 in test [3] is 48 µM.
`C=CCc1ccc(OC)cc1` [compound 5, 4-allyl anisole]: the IC50 in test [1] is over 50 µM; in test [2], over 50 µM; in test [3] (MDA-MB-231, 24 h, read-out: IC50, Breast adenocarcinoma (MDA-MB-231)), over 50 µM; in test [4] it was over 50 µM; in test [5], over 50 µM; in test [6] it was over 50 µM. The IC50 (in the test with HepG2 liver cancer cells; in test [7]) was over 50 µM in each case. The IC20 in test [3] was 32 µM.
